The test system of assay [1] is Mus musculus. Put plainly: Immunomodulatory activity in ip dosed C57BL/6 mouse assessed as stimulation of IFNgamma production after 24 hrs.
The subject of assay [2] is Mus musculus. As to the kind of experiment: Immunomodulatory activity in ip dosed C57BL/6 mouse assessed as stimulation of IFNgamma production after 24 hrs. It is filed as functional, organism-based. In short, it runs like this:
(§1)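 C57BL/6 mice received the glycolipids by intraperitoneal injection. Cytokines were measured in serum: IL-4 at 2 h and IFN-γ at 24 h after injection.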

In assay [3] the test system is Mus musculus. As to the kind of experiment: Immunomodulatory activity in ip dosed C57BL/6 mouse assessed as stimulation of IL4 production after 2 hrs. It is filed as functional, organism-based. In short, it runs like this: as §1
Assay [4] has as its system Mus musculus. Put plainly: Immunomodulatory activity in ip dosed C57BL/6 mouse assessed as stimulation of IL4 production after 2 hrs.
In another assay the test system is iNKT. As to the kind of experiment: Immunomodulatory activity in mouse iNKT DN3A4-1.2 cells assessed as stimulation of IL2 production after 24 hrs by ELISA. (In general: ELISA stands for enzyme-linked immunosorbent assay.)

Consider eight compounds from ChEMBL document CHEMBL2057201, “New CD1d agonists: synthesis and biological activity of 6″-triazole-substituted α-galactosyl ceramides” (Bioorg Med Chem Lett, 2012).

Calls of active or inactive are those of the source. The rule behind the calls is not given here.

Consider `CCCCCCCCCCCCCCCCCCCCCCCCCC(=O)N[C@@H](CO[C@H]1O[C@H](Cn2cc(CCCCCCCCCCCC)nn2)[C@H](O)[C@H](O)[C@H]1O)[C@H](O)[C@H](O)CCCCCCCCCCCCCC`, for which the outcome in the assay with Mus musculus [1], in the assay with Mus musculus [2], in the assay with Mus musculus [3] and with Mus musculus [4] was Active.
Consider `CCCCCCCCCCCCCCCCCCCCCCCCCC(=O)N[C@@H](CO[C@H]1O[C@H](Cn2cc(COCCOCCOCCOCCOCCOCCOCCOCCOC)nn2)[C@H](O)[C@H](O)[C@H]1O)[C@H](O)[C@H](O)CCCCCCCCCCCCCC`, for which the result with iNKT, in the assay on Mus musculus [1], with Mus musculus [2], in the assay on Mus musculus [3] and in the assay on Mus musculus [4] was Active.
As to `CCCCCCCCCCCCCCCCCCCCCCCCCC(=O)N[C@@H](CO[C@H]1O[C@H](Cn2nnc(-c3ccccc3)c2-c2ccccc2)[C@H](O)[C@H](O)[C@H]1O)[C@H](O)[C@H](O)CCCCCCCCCCCCCC`, the result in the assay with iNKT was Active.
Turning to `CCCCCCCCCCCCCCCCCCCCCCCCCC(=O)N[C@@H](CO[C@H]1O[C@H](Cn2cc(CCCCCCCC)nn2)[C@H](O)[C@H](O)[C@H]1O)[C@H](O)[C@H](O)CCCCCCCCCCCCCC`, the result with iNKT, in the assay on Mus musculus [1], with Mus musculus [2], with Mus musculus [3] and in the assay with Mus musculus [4] was Active.
With `CCCCCCCCCCCCCCCCCCCCCCCCCC(=O)N[C@@H](CO[C@H]1O[C@H](Cn2nnc3ccccc32)[C@H](O)[C@H](O)[C@H]1O)[C@H](O)[C@H](O)CCCCCCCCCCCCCC`, the outcome with iNKT was Active.
`CCCCCCCCCCCCCCCCCCCCCCCCCC(=O)N[C@@H](CO[C@H]1O[C@H](Cn2nncc2-c2ccccc2)[C@H](O)[C@H](O)[C@H]1O)[C@H](O)[C@H](O)CCCCCCCCCCCCCC`: the outcome with iNKT, in the assay on Mus musculus [3] and in the assay on Mus musculus [4] was Active.
Consider `CCCCCCCCCCCCCCCCCCCCCCCCCC(=O)N[C@@H](CO[C@H]1O[C@H](CN=[N+]=[N-])[C@H](O)[C@H](O)[C@H]1O)[C@H](O)[C@H](O)CCCCCCCCCCCCCC`, for which the result in the assay on iNKT, in the assay with Mus musculus [1] and with Mus musculus [2] was Active.
As for `CCCCCCCCCCCCCCCCCCCCCCCCCC(=O)N[C@@H](CO[C@H]1O[C@H](Cn2cc(-c3ccccc3)nn2)[C@H](O)[C@H](O)[C@H]1O)[C@H](O)[C@H](O)CCCCCCCCCCCCCC`, the outcome in the assay with iNKT was Active.
